Experimental data: ChEMBL document CHEMBL1151709, “Antileishmanial constituents of the Panamanian endophytic fungus Edenia sp” (J Nat Prod, 2008)

What was measured:
Trypanosoma cruzi = assay: Antitrypanosomal activity against Trypanosoma cruzi; format: functional, organism-based
In short: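 Buckner et al. protocol with nifurtimox as positive control; tested in duplicate at 10, 2, 0.4, 0.08 and 0.016 μg/mL.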

[1] = Therapeutic index, ratio of IC50 for african green monkey Vero cells to IC50 for Leishmania donovani LD-1S/MHOM/SD/00-strain 1S amastigotes; format: cell-based; conditions: read-out: Ratio IC50
In short: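 Therapeutic window calculated as Vero-cell IC50 (MTT cytotoxicity) divided by IC50 against axenic L. donovani amastigotes (PicoGreen growth/survival assay).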

Plasmodium falciparum = assay: Antimalarial activity against Plasmodium falciparum; format: functional, organism-based
In short: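 Run per the authors' earlier protocol with chloroquine as positive control; duplicate wells at 10, 2, 0.4, 0.08 and 0.016 μg/mL.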

Leishmania donovani = assay: Antileishmanial activity against Leishmania donovani LD-1S/MHOM/SD/00-strain 1S amastigotes; format: functional, organism-based
In short: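 Axenic (cell-free) L. donovani amastigotes; parasite growth and survival read with PicoGreen. Single-concentration screen at 10 μg/mL in duplicate, expressed as % growth versus control; samples at ≤50% growth then tested at […], 0.08, 0.4, 2 and 10 μg/mL to derive IC50. Amphotericin B positive control.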

Vero = assay: Cytotoxicity against african green monkey Vero cells by MTT assay; format: cell-based; conditions: Chlorocebus sabaeus
[2] = Leishmania donovani, 1S, read-out: IC50

| IC50 (Trypanosoma cruzi) | IC50 (Plasmodium falciparum) | SMILES | selectivity ratio [1] | IC50 (Leishmania donovani; [2]) | IC50 (Vero) | IC50 (Leishmania donovani) |
| --- | --- | --- | --- | --- | --- | --- |
| 26.5 µM | > 10 µM | Oc1cccc2c1[C@@H](O)CCC21Oc2cccc3cccc(c23)O1 | 18 | 8.4 µM | 150 µM | – |
| > 10 µM | > 10 µM | O=C1C=CC(=O)C2=C1[C@@H](O)CCC21Oc2cccc3cccc(c23)O1 | 245 | 0.62 µM | 152 µM | – |
| – | – | C[C@@H]1[C@H](O)[C@@H](C)/C=C/C=C/C=C/C=C/C=C/C=C/C=C/[C@H](O[C@@H]2O[C@H](C)[C@@H](O)[C@H](N)[C@@H]2O)C[C@@H]2O[C@](O)(C[C@@H](O)C[C@@H](O)[C@H](O)CC[C@@H](O)C[C@@H](O)CC(=O)O[C@H]1C)C[C@H](O)[C@H]2C(=O)O [AMPHOTERICIN B] | – | – | – | 0.07 µg/mL |
| – | – | COc1cc2c(c(OC)c1)C(C)=[N+](c1ccc(OC)c3c(OC)cc(C)cc13)[C@@H](C)C2.O=C([O-])C(F)(F)F [ANCISANCISTROCLADINIUM A] | – | 0.722 µg/mL | – | – |
| – | – | COc1cc2c(c(OC)c1)C(C)=[N+](c1ccc3cc(C)cc(OC)c3c1O)[C@@H](C)C2.O=C([O-])C(F)(F)F [ANCISTROCLADINIUM B] | – | 1.1 µg/mL | – | – |
| 3 µg/mL | – | CC1CS(=O)(=O)CCN1/N=C/c1ccc([N+](=O)[O-])o1 (centres undefined) [NIFURTIMOX] | – | – | – | – |
| 18.5 µM | > 10 µM | O=C1CCC2(Oc3cccc4cccc(c34)O2)c2cccc(O)c21 [PALMARUMYCIN CP2] | 41 | 3.93 µM | 162 µM | – |
| > 10 µM | > 10 µM | O=C1CCC2(Oc3cccc4cccc(c34)O2)c2c(O)ccc(O)c21 [PALMARUMYCIN CP17] | 130 | 1.34 µM | 174 µM | – |
| > 10 µM | 16.5 µM | O=C1C=C[C@]23Oc4ccc(O)c5c4[C@](CCC5=O)(Oc4cccc1c42)O3 [PREUSSOMERIN EG1] | 75 | 0.12 µM | 9 µM | – |
